Test results published in the EternaBench riboswitch data.

System: MS2 coat protein
Assay: apparent Kd, MS2 coat protein; higher = weaker binding; RNA-MaP array; FMN 200 µM where present
In short: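 The apparent Kd is the median of filtered binding-curve fits, one per cluster, to green signal normalised to red-channel RNA signal and control-cluster median Fmax. The clusters were on Illumina sequencing chips, and stalled E. coli RNA polymerase had transcribed the designs on them. Titration used SNAP-549-labelled MS2 coat protein from 0.7 or 1.5 nM, doubling to 3 µM, without and then with constant ligand, in 100 mM Tris-HCl pH 7.5, 80 mM KCl, 4 mM MgCl2, BSA, DTT, yeast tRNA and Tween-20.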

[1] = designed as: OFF switch for flavin mononucleotide, no ligand
[2] = ligand present: flavin mononucleotide, designed as: OFF switch for flavin mononucleotide
[3] = designed as: ON switch for flavin mononucleotide, no ligand
[4] = ligand present: flavin mononucleotide, designed as: ON switch for flavin mononucleotide

Sequence	apparent Kd [1]	apparent Kd [2]	apparent Kd [3]	apparent Kd [4]
UCAUUUCUGUAAGGAUAUUUAAACAUGACGAUACAUGAGGAUCACCCAUGUAAAGAAGGUACAAAUACAUAUAAUGCAAUGUUC	7.55 nM	7.39 nM		
UUUACAUGAGGAUCACCCAUGUAUGUCACCCAUGUGUGUAAUCAGGAUAUGAUAUCAAUAAUAAAUUAGAAGGGAUAACAUGAG			59.5 nM	75.1 nM
GGGUGCUCACCGCCUUAACAUGAGGAUCACCCAUGUGGAGUGCAGGAUAUACGUCUCUAUCAUACGUAGAAGGGCACCGCGCAG	5.45 nM	5.9 nM		
AUUUUUUGUCAUGUACAUGAGGAACAUGAGGAUCACCCAUGUAGAAGGAAUUUUUUUAAGUUUAGUUAGGAUAUACAUAUAUUA	47.7 nM	28.6 nM		
AUGGACGUCGUAGGAUAUGUAGGAUUCUCGUACAUGAGGAUCACCCAUGUUGACGUCGAGGACGGACAGAAGGGCGGUGUCUAU			64.6 nM	9.38 nM
UCAGGCUUCGAGAAGGACAUGAAUCGUAGCAUUGCUACGAUCAUUGAUACAUGAGGAUCACCCAUGUAGGAUAUCGGAGUCUGC	5.99 nM	6.75 nM		
UUAUUAUAUGUAGGAUAUGCAUAUUAGUAUUGUGCAGAAGGACAUGAGGAUCACCCAUGUAUAUUAUUAUUAUAUAUUAUAUAU	14.6 nM	21.4 nM		
UGCUAGAACCUAGGAUAUCCUGGGUUGGUGGUGCUUGAUGACCGGACAUGAGGAUCACCCAUGUAGGAGAAGGAGGUUGUUAAG	60.6 nM	112 nM		
AAUAACAGAGGAUAUACUAUUUUAUGUAUUUAUUAUUUUGAACAUGAGGAUCACCCAUGUAGAAGGCUGAUUAA	29.6 nM	27.2 nM		
CACGUGUAAGGAUAUGACAAUGGUAUCUUCGGAUACCAUUGUCAGAAGGUACAUGAGGAUCACCCAUGUAACAC	16.1 nM	26.8 nM		
UGGUACUAGGGAGGAUAUGGGAAGAUACAUGAGGAUCACCCAUGUUUAAGAAUGCCGAGAGGCAACCAGAAGGCCCUAGUACCU			8.27 nM	5.57 nM
AUUGAGAUAGCGAUAUGAUCGAGAGAUCAUGUCGCUAAGUUUAGAAGGACAUGAGGAUCACCCAUGUAGGAUAUGGGAGUAGAA			128 nM	57.5 nM
AAGAAGUCAGGAUAUGCUGCUCGUCACUUGCGUGAUGAGUAGCAGAAGGGACAUGAGGAUCACCCAUGUAAAGA	32.5 nM	67.4 nM		
UUGGACGUCGUAGGAUAUGUAGGAAAUUCCUACAUGAGGAUCACCCAUGUUGACAUGGAAGAAGGACAGAAGGACGAUGUCCAU			262 nM	12.4 nM
GCAUUGAUAACAGGAUAUAUGAGUCCUACAUGAGGAUCACCCAUGUAGGUGAUCAGCCGUGAUUAGUAGAAGGGUUAUCAAUGC			13 nM	5.99 nM
UGAUAGGACAGAGGAUAUACGUAUAAAUAUCCUCACAUGAGGAUCACCCAUGUAGAAGGCUGUCCUAUCUAAGUCGGAAACGAC	15.6 nM	317 nM		
UUACUCAUGUAAGGAUAUGCAGCCGAAACGGCUGCAGAAGGUACUAUAAUACAUGAGGAUCACCCAUGUCUUUUUAAUUUAGAC			51.2 nM	78 nM
GAAGCACGCAUUAACAUGAGGAUCACCCAUGUCAAAAGACGUGAGGAUAUGGAUCUGAAGAAGAUCCAGAAGGCACCGUGCUAA			8.41 nM	5.3 nM
AAUUAUUAUUGAGGAUAUCGUAUUGAAACAAUAUGAGAAGGCGGGAUAAACAUGAGGAUCACCCAUGUGAGCCUGAUGCUUGUG	16.3 nM	15.6 nM		
ACCUCACAUGAGGAUCACCCAUGUUAGGAUAUCUCGGUGCCCUGCAGGCAGUGGCACCAGAGAAGGAACGUGCA	19.2 nM	24.2 nM		
AUUUCGUUAGCAGGAUAUGGACAGGCCUGUCCGUAUUGAGUCAGUAACAUGAGGAUCACCCAUGUCCAGAAGGGCUCGAAGUAU	7.83 nM	15.3 nM		
UUCUUUCCUCAUGUACAUGAGGAACAUGAGGAUCACCCAUGUAGAAGGAUUUCCAUUAAAUUAAAAUAGGAUAUACAUAUAUUU	18.6 nM	16.7 nM		
GCCCUUCGUGGAAGGGCAAAAGGACAGGAUAUCGCUUAAACAUGAGGAUCACCCAUGUCCGUUAACGAGAAGGGUCGAAUAAAU			64.2 nM	12 nM
ACCUUACUGGUCAGGAUAUACAGUCUUUGGUGUGUGUAGAAGGGACAUGAGGAUCACCCAUGUAGGUUGCAGCA	70 nM	62.7 nM		

Sequence	apparent Kd [1]	apparent Kd [2]	apparent Kd [3]	apparent Kd [4]
GCGGCUAGUGCAGGAUAUCGGCGCGUGUAGUGCCGAGAAGGGCACAUGAGGAUCACCCAUGUGAUCAAUCACUGCUAAGGCCGC	5.26 nM	5.4 nM		
GGAUUGGACAGAGGAUAUACGUGCUAGAGAUACUAGCAAAAUUUCCUCACAUGAGGAUCACCCAUGUAGAAGGCUGUCCUAUCG	15.6 nM	378 nM		
UGAUAGGACAGAGGAUAUACCGAUAGGAUCUACUAUCGAACAAUCCUCACAUGAGGAUCACCCAUGUAGAAGGCUGUCCUAUCU	25.2 nM	284 nM		
GCUUUUAAGGGAGGAUAUUGUUACAUGAGGAUCACCCAUGUGGCGGGAUGAUAUCUUAACAGGAACGAGAAGGCCCAAACGCGA	35.7 nM	65.4 nM		
ACCAUUUACUAAUCCUCUAUACAUGAGGAUCACCCAUGUUAAGAGGAUAUCAUCGUUCGCCGCGUUGAGAAGGCUUAGCAUUCG	14.8 nM	23.1 nM		
UUUGUCAUCGAGAAGGCCUCAACAUGAGGAUCACCCAUGUUGUAAUAUGGGAGGAUAUCGAUGAUACAGCUACGUUUCGUAGGG			18.1 nM	5.6 nM
AGGAAGUGAGGAUAUGCAGCAGCUAGUGGACGCUAGCGCAUGUAGAAGGCACAUGAGGAUCACCCAUGUUUAAA	32.1 nM	36.2 nM		
AAAGACAGAGGAUAUGCACGCCGACCCGGGCGGGAAGUCGGACAUGAGGAUCACCCAUGUAGAAGGCUGAGAAA	11.3 nM	14.8 nM		
UACCAAUUUUUGGUAUUACACUAUGAGGAUAUCAUAUAUGAAUACAUGAGGAUCACCCAUGUGUGUGAGAAGGCAUAAUUUAUA			28.1 nM	10.5 nM
CCCUAGGUAGGAUAUACUUGGGCUCGGCUGAUGUGCUUAAAACAUGAGGAUCACCCAUGUAGAAGGACUAAGGC	15.3 nM	12.9 nM		
AAGAGUAGAGGAUAUACAUGAGGAUCACCCAUGUAAUCCAGAUAAGGAAGCAUGGCGUGUAGAAGGCUGCAUGA	38.5 nM	42.4 nM		
UUUAUUAGUUAGAAGGCUUGAUGAAUUACAAUGGACAUGAGGAUCACCCAUGUGUAUUCAUGUUAAGAGGAUAUAGUCAUAUAU			30.2 nM	20.2 nM
UCAGUAGAGUGAGGAUAUACGAAAGGCGAUCCAUACAUGAGGAUCACCCAUGUAGAAGGCACUCUACUGUAAGUCGGAAACGAC	173 nM	12.3 nM		
UACAUUAACAUGAGGAUCACCCAUGUUGGCCAGUCUCUCACCAGAAGGCACGUAGAGUACAACAGUGAGGAUAUGGGUGACAUA			139 nM	86.1 nM
ACAUGAGGAUCACCCAUGUAUACAUAGGAUAUUGGUGAUCAGGGAUGUUUUACAGGAUAUGUCUGCGAGAAGGAUGCAAGUUGU			360 nM	70.4 nM
CCGUAGGGAGGAUAUCCAAUAUAUGACAUGAGGAUCACCCAUGUUUCCACUCGUACCUCCGGAGAAGGCCCAUCCC	24.9 nM	22.3 nM		
UGUCGGAGCAGAGGAUAUUACAUGAGGAUCACCCAUGUAUUAACCAAUAGCUGGAAACAGCAAUGUAAGAAGGCUGCUCCGACA	5.11 nM	7.87 nM		
GCUGGUCAAGGAUAUGCAAUCGUGCUUCGGCACGUAAGAUCACAUGAGGAUCACCCAUGUAGAAGGUGACCAGC	22.5 nM	59.8 nM		
AUAUCUAUAUCAGGAUAUGGACAGGCCUGUCCGUAUUGAGACAGUAACAUGAGGAUCACCCAUGUCCAGAAGGGAUCGAUGUAU	48 nM	40.2 nM		
AUAUUUAUUUAGAAGGACAUGAGGAUCACCCAUGUCGCUGGGCGCGGGAAACCGUGCCCGGCCAUGUAGGAUAUAGGUAGAUAU	14.2 nM	12.2 nM		
UUUUAACAUGAGGAUCACCCAUGUGAGGAUAUCGAAAUUUAUAUUAAUAUUAAUAUAUCGAGAAGGCACAUUUU	79.8 nM	104 nM		
GUAGCAUACAGAGGAUAUUCAAACGACAAAAGUCGACAUGAGGAUCACCCAUGUGGCGAAAGCCGGGAGAAGGCUGAAUGCUAC			15 nM	12 nM
GAAUUACAUGAGGAUCACCCAUGUGAGGAUAUCGAUGUAACUAGCAGCGUGCGGGACUCGAGAAGGCACUUGGA	39.1 nM	67.5 nM		
CUAUGAAGAAUAGGAUAUUCGAUCAUGAGGAUAGAAGAAGGGUUACAUGAGGAUCACCCAUGUAUGCACAUGAGGAUCCCUUAG	167 nM	195 nM		
